Calls of active or inactive are those of the source. No cut-off for these calls is given here.
What was measured:
[1] = Cytotoxicity against human Hs683 cells after 72 hrs by MTT assay; format: functional, cell-based, Hs 683
Summary of the method: (§1)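 MTT reduction read by spectrophotometry after 72 h compound exposure; growth measured as treated vs control optical density, IC50 taken as the concentration giving 50% growth reduction. Six replicates per condition. Cells grown in RPMI with 10% heat-inactivated FBS, 4 mM glutamine, gentamicin and penicillin–streptomycin; NHDF fibroblasts were instead kept in FGM-2 fibroblast medium.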

SK-MEL-28 [2] = experiment: Cytotoxicity against human SK-MEL-28 cells after 72 hrs by MTT assay; format: functional, cell-based; summary of the method: as §1
PC-3 [3] = experiment: Cytotoxicity against human PC3 cells after 72 hrs by MTT assay; format: functional, cell-based; summary of the method: as §1
A549 [4] = experiment: Cytotoxicity against human A549 cells after 72 hrs by MTT assay; format: functional, cell-based; summary of the method: as §1
MCF7 = experiment: Cytotoxicity against human MCF7 cells after 72 hrs by MTT assay; format: functional, cell-based; summary of the method: as §1
[5] = Cytotoxicity against human U373 cells after 72 hrs by MTT assay; format: functional, cell-based, U-373MG ATCC; summary of the method: as §1
U-251 = experiment: Cytotoxicity against human U251 cells after 72 hrs by MTT assay; format: functional, cell-based; summary of the method: as §1
Hs 683 [6] = experiment: Induction of apoptosis in human Hs683 cells at 1 uM after 72 hrs by TUNEL staining; format: functional, cell-based
U-373MG ATCC [7] = experiment: Induction of ROS production in human U373 cells at 10 uM after 48 hrs by flow cytometry; format: functional, cell-based
Summary of the method: (§2)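 Hs683 and U373 glioma cells were exposed to 10 μM for 48 and 72 h; the positive control was 4 mM H2O2 for 1 h. Cells were then loaded with 20 μM DCFH-DA in phenol-red-free RPMI for 1 h at 37 °C, washed twice and detached. Fluorescence was measured by flow cytometry, run once in quadruplicate.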

U-373MG ATCC [8] = experiment: Cytotoxicity against human U373 cells assessed as growth inhibition at 10 uM […] by quantitative video microscopic analysis; format: functional, cell-based
Summary of the method: (§3)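 Computer-assisted phase-contrast time-lapse microscopy in T25 flasks with 10 μM compound. Cells were counted on images at 6, 12, 24 h for U373 and A549, and at 24, 48, 72 h for SKMEL-28. Global growth is last-image count over first-image count. The ratio index is treated global growth over untreated control global growth. Run in triplicate.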

U-373MG ATCC [9] = experiment: Induction of apoptosis in human U373 cells at 1 uM after 72 hrs by TUNEL staining; format: functional, cell-based
A549 [10] = experiment: Cytotoxicity against human A549 cells assessed as growth inhibition at 10 uM […] by quantitative video microscopic analysis; format: functional, cell-based; summary of the method: as §3
HBL-100 = experiment: Cytotoxicity against human HBL100 cells after 72 hrs by MTT assay; format: cell-based; details: HBL-100, 72 h; summary of the method: as §1
Hs 683 [11] = experiment: Induction of ROS production in human Hs683 cells at 10 uM after 72 hrs by flow cytometry; format: functional; summary of the method: as §2
SK-MEL-28 [12] = experiment: Cytotoxicity against human SK-MEL-28 cells assessed as growth inhibition at 10 uM after 24 hrs by MTT assay; format: functional, cell-based
B16-F10 = experiment: Cytotoxicity against mouse B16F10 cells after 72 hrs by MTT assay; format: functional, cell-based; details: B16-F10, 72 h; summary of the method: as §1
LoVo = experiment: Cytotoxicity against human LoVo cells after 72 hrs by MTT assay; format: functional, cell-based; summary of the method: as §1
HaCaT = experiment: Cytotoxicity against human HaCaT cells after 72 hrs by MTT assay; format: cell-based; summary of the method: as §1
[13] = Induction of ROS production in human U373 cells at 10 uM after 72 hrs by flow cytometry; format: functional, U-373MG ATCC; summary of the method: as §2
A549 [14] = experiment: Cytotoxicity against human A549 cells assessed as growth inhibition at 10 uM after 24 hrs by MTT assay; format: functional, cell-based
NHDF = experiment: Cytotoxicity against human NHDF cells after 72 hrs by MTT assay; format: cell-based; summary of the method: as §1
U-373MG ATCC [15] = experiment: Cytotoxicity against human U373 cells assessed as growth inhibition at 10 uM after 24 hrs by MTT assay; format: functional, cell-based
SK-MEL-28 [16] = experiment: Cytotoxicity against human SK-MEL-28 cells assessed as growth inhibition at 10 uM after 24 to 72 hrs by quantitative video microscopic analysis; format: functional, cell-based; summary of the method: as §3
PC-3 [17] = experiment: Induction of apoptosis in human PC3 cells at 1 uM after 72 hrs by TUNEL staining; format: functional
Summary of the method: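 TUNEL apoptosis staining with a commercial kit, read by flow cytometry. PC3 prostate cells were untreated or exposed to 1 μM for 72 h, four replicates. Kit-supplied lymphoma cells served as extra negative and positive controls.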

[18] = Homo sapiens, Hs 683, 72 h, read-out: IC50
[19] = Homo sapiens, SK-MEL-28, 72 h, read-out: IC50
[20] = Homo sapiens, PC-3, 72 h, read-out: IC50
[21] = Homo sapiens, A549, 72 h, read-out: IC50
[22] = Homo sapiens, MCF7, 72 h, read-out: IC50
[23] = Homo sapiens, U373 MG, 72 h, read-out: IC50
[24] = Homo sapiens, U-251, 72 h, read-out: IC50

Structure (SMILES)	IC50 [1, 18]	IC50 (SK-MEL-28 [2]; [19])	IC50 (PC-3 [3]; [20])	IC50 (A549 [4]; [21])	IC50 (MCF7; [22])	IC50 [5, 23]	IC50 (U-251; [24])	further results
C/C(=C\CC[C@]1(C)CC[C@@H]([C@@H](C)C(=O)O)OO1)CCC12OC1(C)CCCC2(C)C (relative stereo)	3 µM	22 µM	2 µM	3 µM	6 µM	7 µM	–	–
C=C1CCCC(C)(C)C1(O)CC/C(C)=C/CC[C@]1(C)CC[C@@H]([C@@H](C)C(=O)O)OO1 (stereo partly specified) [HURGHAPEROXIDE]	37 µM	73 µM	73 µM	31 µM	45 µM	83 µM	87 µM	–
CC1=C(CC/C(C)=C/CC[C@@]2(C)CC[C@H]([C@H](C)C(=O)O)OO2)C(C)(C)CCC1	4 µM	8 µM	8 µM	3 µM	7 µM	7 µM	8 µM	Activity (Hs 683 [6]): inactive; Activity (U-373MG ATCC [7]): Active; growth inhibition (GI) (U-373MG ATCC [8]): Active; Activity (U-373MG ATCC [9]): inactive; growth inhibition (GI) (A549 [10]): Active; IC50 (HBL-100): 3 µM; Activity (Hs 683 [11]): 30%; growth inhibition (GI) (SK-MEL-28 [12]): Active; IC50 (B16-F10): 3 µM; IC50 (LoVo): 6 µM; IC50 (HaCaT): 23 µM; Activity [13]: 30%; growth inhibition (GI) (A549 [14]): Active; IC50 (NHDF): 26 µM; growth inhibition (GI) (U-373MG ATCC [15]): Active; growth inhibition (GI) (SK-MEL-28 [16]): Active
C=C1CCC[C@@H]2[C@@](C)(CC[C@@]3(C)CC[C@H]([C@H](C)C(=O)OC)OO3)[C@H](C)CC[C@@]12C	35 µM	44 µM	44 µM	24 µM	36 µM	53 µM	54 µM	–
C=C1CCC[C@@H]2[C@@H](CC[C@@]3(C)CC[C@H]([C@H](C)C(=O)O)OO3)[C@H](C)CC[C@@]12C [SIGMOSCEPTRELLIN B]	> 100 µM	> 100 µM	> 100 µM	> 100 µM	> 100 µM	> 100 µM	> 100 µM	–
COC(=O)[C@H](C)[C@H]1CC[C@@](C)(CCC2=C(C)CCCC2(C)C)OO1 [NUAPAPUIN A METHYL ESTER]	38 µM	80 µM	80 µM	25 µM	51 µM	99 µM	91 µM	–
CC1=C(CC[C@]2(C)O[C@H]2CC[C@]2(C)CC[C@@H]([C@@H](C)C(=O)O)OO2)C(C)(C)CCC1 (relative stereo)	3 µM	15 µM	1 µM	3 µM	4 µM	4 µM	–	–
O=C1N[C@@H]2C(=C[C@H](O)[C@@H](O)[C@H]2O)c2cc3c(c(O)c21)OCO3 [NARCICLASINE]	–	–	–	–	–	–	–	Activity (PC-3 [17]): >85%
COC(=O)[C@@H](C)[C@H]1CC[C@@](C)(CCC2=C(C)CCCC2(C)C)OO1	–	–	–	–	–	–	–	IC50 ([1]; hs 683): ND(Unstable); IC50 (SK-MEL-28 [2]; sk-mel-28): ND(Unstable); IC50 (PC-3 [3]; pc-3): ND(Unstable); IC50 (U-251; u-251): ND(Unstable); IC50 (A549 [4]; a549): ND(Unstable); IC50 (MCF7; mcf7): ND(Unstable); IC50 ([5]; u-373mg atcc): ND(Unstable)
